Compounds with a hit are over-represented: about 9.6% of the library has one in this group of screens.
MT stabilizer – microtubule stabilizers in HeLa cells, primary screen, imaging, high-content imaging | hit rate 0.83% among 200,000 | HeLa tubulin immunostaining HCS, 24 h; share of cells brighter than vehicle mean+2SD | AID 2205, 2009 | % tubulin-high responders, % at 10 µM;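 active = plate Z-score above 3 for both tubulin-high and condensed-nucleus cell shares, with cell loss under 80%, at 10 µM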;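 also: anti alpha tubulin signal scored within the nucleus-defined area of each cell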
bCat nuc transl – modulators of beta-catenin nuclear translocation, primary screen, imaging, HeLa cells, immunofluorescence, high-content. hit rate 0.3% among 190,000. nuclear translocation activity, % at 5 µM;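 active = nuclear translocation activity above 50% at 5 µM, with a well cell count of 50 or more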;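 also: per-cell ratio of nuclear to cytoplasmic median beta-catenin stain intensity; plate controls were DMSO negative control for no effect and GSK-3 inhibitor IX positive control for full effect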
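Technique: fluorescence imaging of beta-catenin antibody stain plus DAPI / Material: human HeLa cell line / Incubation: compound treatment 24 h, 37°C, 5% CO2 / Read-out basis: % activation of per-cell nuclear versus cytoplasmic median beta-catenin signal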
L major viab – Leishmania major promastigote growth inhibition, primary screen; Leishmania major promastigotes, resazurin fluorescence viability; inhibition, % at 10 µM; hit rate 9% among 200,000; in the data active = inhibition above about 50%;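 also: promastigotes grown with compound for 44 hours at 28 °C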
APP 5UTR inh – inhibitors of APP translation via 5'UTR reporter, primary screen, APP 5'UTR luciferase, SH-SY5Y cells | SH-SY5Y APP 5'UTR-luciferase reporter, luminescence | inhibition, % at 2 µM | hit rate 0.82% among 190,000;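 active = inhibition above a set limit, derived from the sample mean plus 3 SD, cut at about 45% in these data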
Ba/F3 V617F tox – reduced viability of JAK2V617F-dependent Ba/F3 cells, primary screen, JAK2V617F inhibitor project, cell-based, Ba/F3 EpoR-JAK2V617F, luminescence; hit rate 1.1% among 220,000; ATP luminescence; inhibition, % at 5.6 µM;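 active = inhibition above the campaign mean plus 3 SD over all tested compounds, cut at about 24% in these data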;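 also: cytokine-independent growth of Ba/F3 cells driven by EpoR plus mutant JAK2; 0% = DMSO-treated cells and 100% = JAK inhibitor I control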
BaF3 tox – parental Ba/F3 cell viability inhibition, counter-screen for JAK2V617F inhibitor project, murine pro-B, CellTiter-Glo luminescence; CellTiter-Glo ATP luminescence; inhibition, % at 5.6 µM; hit rate 1.1% among 220,000; AID 1486, 2009;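 active = inhibition above a per-campaign cutoff, the mean inhibition of all tested compounds plus 3 SD, cut at about 27% in these data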;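 also: 0% = DMSO wells and 100% = JAK Inhibitor I control wells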
Numbers without * were called inactive.

`CN(C)CC/C=C1\c2ccccc2Sc2ccc(Cl)cc21` gave MT stabilizer 6, bCat nuc transl 0, L major viab 64*, APP 5UTR inh -23, Ba/F3 V617F tox -2 and BaF3 tox 8.
O=C(Nc1nc2ccc(F)cc2s1)C1CCN(S(=O)(=O)c2cc([N+](=O)[O-])ccc2Cl)CC1 was read as MT stabilizer 2, bCat nuc transl 2, L major viab 99*, APP 5UTR inh -8, Ba/F3 V617F tox 11 and BaF3 tox 5.
Screening N=c1sccn1CC(=O)Nc1ccccc1Sc1ccccc1 returned MT stabilizer 5, bCat nuc transl 0, L major viab 13, APP 5UTR inh -6, Ba/F3 V617F tox 4 and BaF3 tox 3.
Screening Cc1cn(C(=O)c2ccccc2)c(=S)n1-c1ccc(Br)cc1 returned MT stabilizer 4, bCat nuc transl -1, L major viab 17, APP 5UTR inh 19, Ba/F3 V617F tox 2 and BaF3 tox 7.
For COc1ccc(OCC(O)CN2CCN(Cc3ccc4c(c3)OCO4)CC2)cc1 (centres undefined) the results were MT stabilizer 3, L major viab 99*, APP 5UTR inh 0, Ba/F3 V617F tox 0 and BaF3 tox 6.
For CCCCNc1nc(-c2ccccc2)c(C(=O)OCC)cc1C#N the results were MT stabilizer 35*, L major viab 6, APP 5UTR inh 8, Ba/F3 V617F tox -6 and BaF3 tox -2.
Screening CCn1c(N)[n+](CC(=O)Nc2ccc(SC(F)F)cc2)c2ccccc21 returned bCat nuc transl 3, Ba/F3 V617F tox 1 and BaF3 tox -1.
Screening CCOC(=O)c1[nH]ncc1CN1CCCC(C(=O)c2ccc(OC)c(OC)c2)C1 (centres undefined) returned MT stabilizer 1, bCat nuc transl 1, L major viab -2, APP 5UTR inh -2, Ba/F3 V617F tox 1 and BaF3 tox 8.
`COc1ccc(-c2cc(C(F)F)n3ncc(C(=O)N4CCN5CCCC5C4)c3n2)cc1` (centres undefined) gave MT stabilizer 3, bCat nuc transl -2, L major viab 60*, APP 5UTR inh 24, Ba/F3 V617F tox 3 and BaF3 tox 8.
CSc1nn(CCc2ccncc2)c(=S)s1 was read as MT stabilizer 1, bCat nuc transl 1, L major viab 56*, APP 5UTR inh -6, Ba/F3 V617F tox 0 and BaF3 tox 4.
`COC(=O)c1cc2sc(Cl)cc2n1Cc1nc(-c2ccccc2)oc1C` gave MT stabilizer 4, L major viab -2, APP 5UTR inh -4, Ba/F3 V617F tox -1 and BaF3 tox 4.
For COC(=O)c1scc2c(Oc3ccccc3)cc(C(F)(F)F)nc12 the results were bCat nuc transl 2, Ba/F3 V617F tox 2 and BaF3 tox -2.
For COc1ccc(N2CCN(C(=O)CCNS(=O)(=O)c3ccc4c(c3)CCC(=O)N4)CC2)cc1 the results were MT stabilizer 4, bCat nuc transl 10, L major viab -4, APP 5UTR inh 4, Ba/F3 V617F tox -3 and BaF3 tox 0.
For Cc1ccc2cc3c(nc2c1)OCC3 the results were bCat nuc transl 0, Ba/F3 V617F tox -1 and BaF3 tox -6.
`CCOc1ccc(OCC)c(S(=O)(=O)NCCOC23CC4CC(CC(C4)C2)C3)c1` gave MT stabilizer 2, bCat nuc transl 0, L major viab 78*, APP 5UTR inh -1, Ba/F3 V617F tox 2 and BaF3 tox 3.
Cc1ccc(Cl)cc1N1CCN(C(=O)Cc2ccc(-n3c(=O)[nH]c4ccsc4c3=O)cc2)CC1 was read as MT stabilizer 3, L major viab 57*, APP 5UTR inh -26, Ba/F3 V617F tox -1 and BaF3 tox 6.

Assay outcomes as filed in PubChem BioAssay.
